According to ChEMBL document CHEMBL2010803, “Novel NSAID 1-acyl-4-cycloalkyl/arylsemicarbazides and 1-acyl-5-benzyloxy/hydroxy carbamoylcarbazides as potential anticancer agents and antioxidants” (Eur J Med Chem, 2012):
Activity calls are given as the source filed them. The rule behind the calls is not given here.

What was measured:
Influenza B virus = assay: Antiviral activity against Influenza B virus infected in MDCK cells assessed as inhibition of virus-induced cytopathic effect at 0.32 to 100 uM; format: functional, organism-based
In short: (§1)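 Confluent MDCK monolayers were infected in the presence of the compound at 100, 40, 8, 1.6 and 0.32 μM. Viral cytopathicity was scored once it was complete in untreated infected control cultures.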

[1] = test system: Radical scavenging activity; assay: Antioxidant activity assessed as DPPH free radical scavenging activity at 100 uM after 60 mins by spectrophotometric analysis; format: functional
In short: (§2)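 0.05 mM DPPH in absolute ethanol mixed with an equal volume of compound in DMSO (final 100 μM). Shaken and left 20 or 60 min, then absorbance read at 517 nm and percent activity calculated. Three replicates, averaged.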

[2] = Antioxidant activity assessed as inhibition of AAPH-induced linoleic acid lipid peroxidation by measuring conjugated diene hydroperoxide level; format: functional; design: concentration or dose not given beside the values; settings: dose or concentration not given here
In short: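 Linoleic acid sodium salt (10 μL of 16 mM) in 0.05 M phosphate buffer pH 7.4 at 37 °C. Oxidation started under air with 50 μL of 40 mM AAPH. Conjugated diene hydroperoxide formation followed as absorbance rise at 234 nm; control contains the same DMSO level. At least triplicate.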

[3] = test system: Human immunodeficiency virus 1; assay: Antiviral activity against HIV1 3B infected in human CEM cells assessed as inhibition of virus-induced CEM giant cell formation at 0.32 to 100 uM after 4 days; format: functional, organism-based; settings: CCRF-CEM
In short: (§3)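 CEM cells (~3 × 10^5 cells/cm³) exposed to 100 CCID50/ml of virus and seeded into wells holding compound dilutions. Incubated 4 days at 37 °C, then giant cell formation examined microscopically.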

Glycine max = assay: Inhibition of soybean LOX assessed as conversion of sodium linoleate to 13- hydroperoxylinoleic acid at 100 uM
[4] = test system: Respiratory syncytial virus; assay: Antiviral activity against RSV infected in human cervix carcinoma cells assessed as inhibition of virus-induced cytopathic effect at 0.32 to 100 uM; format: functional, organism-based
In short: (§4)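 Confluent cell cultures were infected with 100 CCID50 of virus in the presence of test compound at 100, 40, 8, 1.6 and 0.32 μM. Cytopathic effect was scored once it was complete in untreated infected controls.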

Sindbis virus = assay: Antiviral activity against Sindbis virus infected in african green monkey Vero cells assessed as inhibition of virus-induced cytopathic effect at 0.32 to 100 uM; format: functional, organism-based; in short: as §4
[5] = test system: Vesicular stomatitis virus; assay: Antiviral activity against Vesicular stomatitis virus infected in human cervix carcinoma cells assessed as inhibition of virus-induced cytopathic effect at 0.32 to 100 uM; format: functional, organism-based
In short: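 Confluent human cervix carcinoma (HeLa) cultures received 100 CCID50 of VSV together with the compound at 100, 40, 8, 1.6 or 0.32 μM. Cytopathicity was read at the point of full CPE in infected, untreated control wells.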

HeLa = assay: Cytostatic activity against human HeLa cells after 3 days by coulter counter analysis; format: functional, cell-based; settings: 72 h
In short: (§5)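 300,000–500,000 cells/ml mixed 1:1 with compound dilutions and incubated at 37 °C for 2 days (L1210) or 3 days (CEM, HeLa). Cell number counted with a Coulter counter; HeLa trypsinized before counting.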

CCRF-CEM = assay: Cytostatic activity against human CEM cells after 3 days by coulter counter analysis; format: functional, cell-based; settings: 72 h; in short: as §5
[6] = test system: Vesicular stomatitis virus; assay: Antiviral activity against VSV infected in human lung fibroblast assessed as inhibition of virus-induced cytopathic effect at 0.32 to 100 uM; format: functional, organism-based
Human alphaherpesvirus 1 = assay: Antiviral activity against HSV1 KOS infected in human lung fibroblast assessed as inhibition of virus-induced cytopathic effect at 0.32 to 100 uM; format: functional, organism-based; in short: as §4
[7] = test system: Human immunodeficiency virus 2; assay: Antiviral activity against HIV2 ROD infected in human CEM cells assessed as inhibition of virus-induced CEM giant cell formation at 0.32 to 100 uM after 4 days; format: functional, organism-based; settings: ISOLATE ROD, CCRF-CEM; in short: as §3
Felid alphaherpesvirus 1 = assay: Antiviral activity against Feline herpesvirus infected in feline CRFK cells assessed as inhibition of virus-induced cytopathic effect at 0.32 to 100 uM; format: functional, organism-based; in short: as §4
HCT-116 = assay: Cytostatic activity against human HCT116 cells after 72 hrs by MTT assay; format: functional, cell-based; settings: HCT-116, 72 h
In short: (§6)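 Monolayers in DMEM with 10% FBS, 2 mM L-glutamine and penicillin/streptomycin, 37 °C, 5% CO2. Seeded at 1–3 × 10^4 cells/ml, then compound added in tenfold dilutions (10⁻⁸–10⁻⁴ M) for 72 h. MTT read at 570 nm; percent growth taken against time-zero and untreated controls. IC50 by linear regression; quadruplicate, at least two experiments.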

[8] = test system: Radical scavenging activity; assay: Antioxidant activity assessed as DPPH free radical scavenging activity at 100 uM after 20 mins by spectrophotometric analysis; format: functional; in short: as §2
Coxsackievirus B4 [9] = assay: Antiviral activity against Coxsackievirus B4 infected in human cervix carcinoma cells assessed as inhibition of virus-induced cytopathic effect at 0.32 to 100 uM; format: functional, organism-based; in short: as §4
Punta Toro virus = assay: Antiviral activity against Punta Toro virus infected in african green monkey Vero cells assessed as inhibition of virus-induced cytopathic effect at 0.32 to 100 uM; format: functional, organism-based; in short: as §4
[10] = test system: Mammalian orthoreovirus 1; assay: Antiviral activity against Reovirus-1 infected in african green monkey Vero cells assessed as inhibition of virus-induced cytopathic effect at 0.32 to 100 uM; format: functional, organism-based; in short: as §4
Human respirovirus 3 = assay: Antiviral activity against Parainfluenza virus 3 infected in african green monkey Vero cells assessed as inhibition of virus-induced cytopathic effect at 0.32 to 100 uM; format: functional, organism-based; in short: as §4
L1210 = assay: Cytostatic activity against mouse L1210 cells after 2 days by coulter counter analysis; format: functional, cell-based; settings: L1210, 48 h; in short: as §5
Human alphaherpesvirus 2 = assay: Antiviral activity against HSV2 G infected in human lung fibroblast assessed as inhibition of virus-induced cytopathic effect at 0.32 to 100 uM; format: functional, organism-based; settings: strain G; in short: as §4
Vaccinia virus = assay: Antiviral activity against Vaccinia virus infected in human lung fibroblast assessed as inhibition of virus-induced cytopathic effect at 0.32 to 100 uM; format: functional, organism-based; settings: Orthopoxvirus vaccinia
NCI-H460 = assay: Cytostatic activity against human NCI-H460 cells after 72 hrs by MTT assay; format: functional, cell-based; settings: NCI-H460, 72 h; in short: as §6
Coxsackievirus B4 [11] = assay: Antiviral activity against Coxsackievirus B4 infected in african green monkey Vero cells assessed as inhibition of virus-induced cytopathic effect at 0.32 to 100 uM; format: functional, organism-based; in short: as §4
Influenza A virus [12] = assay: Antiviral activity against Influenza A virus H1N1 infected in MDCK cells assessed as inhibition of virus-induced cytopathic effect at 0.32 to 100 uM; format: functional, organism-based; in short: as §1
MCF7 = assay: Cytostatic activity against human MCF7 cells after 72 hrs by MTT assay; format: functional, cell-based; settings: MCF7, 72 h; in short: as §6
Feline coronavirus = assay: Antiviral activity against Feline coronavirus infected in feline CRFK cells assessed as inhibition of virus-induced cytopathic effect at 0.32 to 100 uM; format: functional, organism-based; in short: as §4
Influenza A virus [13] = assay: Antiviral activity against Influenza A virus H3N2 infected in MDCK cells assessed as inhibition of virus-induced cytopathic effect at 0.32 to 100 uM; format: functional, organism-based; in short: as §1

Structure (SMILES) | inhibition (Influenza B virus) | Activity [1] | inhibition [2] | inhibition [3] | inhibition (Glycine max) | inhibition [4] | inhibition (Sindbis virus) | inhibition [5] | IC50 (CCRF-CEM) | inhibition [6] | inhibition (Human alphaherpesvirus 1) | inhibition [7] | inhibition (Felid alphaherpesvirus 1) | IC50 (HCT-116) | Activity [8] | inhibition (Coxsackievirus B4 [9]) | inhibition (Punta Toro virus) | inhibition [10] | inhibition (Human respirovirus 3) | inhibition (Human alphaherpesvirus 2) | other results
CC(C(=O)NN)c1cccc(Oc2ccccc2)c1 (stereo unspecified) | inactive | 1% | 10% | inactive | 3% | inactive | inactive | inactive | 154 µM | inactive | inactive | inactive | inactive | > 100 µM | inactive | inactive | inactive | inactive | inactive | inactive | IC50 (HeLa): 120 µM; IC50 (L1210): 212 µM; inhibition (Vaccinia virus): inactive; IC50 (NCI-H460): > 100 µM; inhibition (Coxsackievirus B4 [11]): inactive; inhibition (Influenza A virus [12]): inactive; IC50 (MCF7): > 100 µM; inhibition (Feline coronavirus): inactive; inhibition (Influenza A virus [13]): inactive
Cc1c(C)c2c(c(C)c1O)CCC(C)(C(=O)O)O2 (stereo unspecified) | – | – | 63% | – | – | – | – | – | – | – | – | – | – | – | – | – | – | – | – | – | –
CC(C(=O)NNC(=O)NNC(=O)NOCc1ccccc1)c1cccc(Oc2ccccc2)c1 (stereo unspecified) | inactive | 15% | 26% | inactive | inactive | inactive | inactive | inactive | 90 µM | inactive | inactive | inactive | inactive | 84 µM | 8% | inactive | inactive | inactive | inactive | inactive | IC50 (L1210): 103 µM; inhibition (Vaccinia virus): inactive; IC50 (NCI-H460): > 100 µM; inhibition (Coxsackievirus B4 [11]): inactive; inhibition (Influenza A virus [12]): inactive; IC50 (MCF7): 26 µM; inhibition (Feline coronavirus): inactive; inhibition (Influenza A virus [13]): inactive
CC(Cc1ccc(O)c(O)c1)C(C)Cc1ccc(O)c(O)c1 (stereo unspecified) | – | 91% | – | – | – | – | – | – | – | – | – | – | – | – | 80% | – | – | – | – | – | –
CC(C)Cc1ccc(C(C)C(=O)NNC(=O)NNC(=O)NOCc2ccccc2)cc1 (stereo unspecified) | inactive | 18% | 13% | inactive | inactive | inactive | inactive | inactive | 106 µM | inactive | inactive | inactive | inactive | 56 µM | 11% | inactive | inactive | inactive | inactive | inactive | IC50 (HeLa): 98 µM; inhibition (Vaccinia virus): inactive; IC50 (NCI-H460): 71 µM; inhibition (Coxsackievirus B4 [11]): inactive; inhibition (Influenza A virus [12]): inactive; IC50 (MCF7): 19 µM; inhibition (Feline coronavirus): inactive; inhibition (Influenza A virus [13]): inactive
CC(C(=O)NNC(=O)NC1CCCCC1)c1cccc(Cc2ccccc2)c1 (stereo unspecified) | inactive | 10% | 31% | inactive | 10% | inactive | inactive | inactive | 25 µM | inactive | inactive | inactive | inactive | 22 µM | 3% | inactive | inactive | inactive | inactive | inactive | IC50 (HeLa): 45 µM; inhibition (Vaccinia virus): inactive; IC50 (NCI-H460): 23 µM; inhibition (Coxsackievirus B4 [11]): inactive; inhibition (Influenza A virus [12]): inactive; IC50 (MCF7): 16 µM; inhibition (Feline coronavirus): inactive; inhibition (Influenza A virus [13]): inactive
